Measurements reported in ChEMBL document CHEMBL1128588, “Synthesis and cytotoxicity of water-soluble ambrosin prodrug candidates” (1995).

Experiments:
Type in all cases: functional
Conditions in all cases: Homo sapiens
[1] = system: HCT-116; assay: The compound was evaluated for cytotoxicity against colon cancer cell line HCT116
Procedure, shortened: (§1)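 Tested within a panel of about 51 human cancer cell lines covering leukemia, non-small-cell lung and other tumour types. The value reported is GI50, the concentration giving 50% growth inhibition.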

[2] = system: SF-539; assay: The compound was evaluated for cytotoxicity against CNS cancer cell line CNS SF-539; procedure, shortened: as §1
[3] = system: NCI-H522; assay: The compound was evaluated for cytotoxicity against lung cancer cell line NCI-H522; procedure, shortened: as §1
[4] = system: LOX IMVI; assay: The compound was evaluated for cytotoxicity against melanoma cell line LOX-IMVI; procedure, shortened: as §1
[5] = system: MCF7; assay: The compound was evaluated for cytotoxicity against breast cancer cell line MCF-7; procedure, shortened: as §1
[6] = system: SN12C; assay: The compound was evaluated for cytotoxicity against renal cancer cell line SN12C; procedure, shortened: as §1
[7] = system: PC-3; assay: The compound was evaluated for cytotoxicity against prostate cancer cell line PC-3; procedure, shortened: as §1
[8] = system: OVCAR-5; assay: The compound was evaluated for cytotoxicity against ovarian cancer cell line OVCAR-5; procedure, shortened: as §1

C[C@H]1CC[C@H]2C(CN3CCCC3)C(=O)O[C@H]2[C@]2(C)C(=O)CC(N3CCCC3)[C@@H]12 (some centres undefined)
GI50 [1]: 3.8 µM | GI50 [2]: 9.1 µM | GI50 [3]: 1.8 µM | GI50 [4]: 3.3 µM | GI50 [5]: 4.2 µM | GI50 [6]: 11 µM | GI50 [7]: 20 µM | GI50 [8]: 6.3 µM

C[C@H]1CC[C@H]2C(CN3CCCCC3)C(=O)O[C@H]2[C@]2(C)C(=O)CC(N3CCCCC3)[C@@H]12 (some centres undefined)
GI50 [1]: 1.8 µM | GI50 [2]: 5.4 µM | GI50 [3]: 1.1 µM | GI50 [4]: 3.6 µM | GI50 [5]: 4.7 µM | GI50 [6]: 8.1 µM | GI50 [7]: 8.5 µM | GI50 [8]: 22 µM

C=C1C(=O)O[C@@H]2[C@H]1CC[C@H](C)[C@@H]1C=CC(=O)[C@@]21C [AMBROSIN]
GI50 [1]: 1.8 µM | GI50 [2]: 2.9 µM | GI50 [3]: 1 µM | GI50 [4]: 2.2 µM | GI50 [5]: 3.9 µM | GI50 [6]: 3.4 µM | GI50 [7]: 4.5 µM | GI50 [8]: 4.9 µM
